The results in this text go back to article PMC11015380 (Heliyon, 2024).

One series has as its system Hek293 (Normal). As to the kind of experiment: WST cell viability assay, Hek293 cells. It is filed as cell-based. As to conditions: Homo sapiens, HEK293, 72 h, read-out: IC50 Hek293 (Normal).
The subject of a further series is SNU1197 (G12D). Description: WST cell viability assay, SNU1197 cells. The series is classed as cell-based. Particulars: 72 h, read-out: IC50 SNU1197 (G12D).
Another series has as its system AGS (G12D). Description: WST cell viability assay, AGS cells. Particulars: Homo sapiens, 72 h, read-out: IC50 AGS (G12D). The series is classed as cell-based.
In another series the test system is AsPC1 (G12D). Description: WST cell viability assay, AsPC1 cells. As to conditions: Homo sapiens, ASPC1, 72 h, read-out: IC50 AsPC1 (G12D). It is filed as cell-based.
In series [1] the target is KRAS-GTP (active KRAS) in MKN1 cells (Homo sapiens, UniProt P01116). As to the kind of experiment: GST-RBD pulldown assay, MKN1 cells. The series is classed as cell-based. As to conditions: MKN1, 5 or 7.5 μM, 24 h. An outline of the steps:
(§1)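 AGS or MKN1 cells were exposed to DMSO or test compound (0, 5, 7.5 μM) for 24 h and lysed in 1X passive lysis buffer. Lysate (400 μg protein) was incubated overnight with glutathione–GST-RBD to capture GTP-bound KRAS. Pulled-down protein was immunoblotted with anti-KRAS antibody, and band intensity was quantified (n = 2).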

Series [2] deals with MKN1 (KRAS wild-type) cells. As to the kind of experiment: Annexin V-FITC/PI apoptosis detection assay, MKN1 cells. As to conditions: MKN1, 0, 2.5, and 5 μM, 24 h, flow cytometry. The series is classed as cell-based. An outline of the steps: (§2)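 AGS or MKN1 cells were seeded at 3–5 × 10^5 cells/well in 6-well plates and grown overnight. They were treated with test compound at 0, 2.5 or 5 μM for 24 h. Cells were harvested, PBS-washed and resuspended in 1X binding buffer.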
On the technique in general: In flow cytometry, cells or beads pass a laser one at a time.

Another series has as its system AsPC1 tumor. As to the kind of experiment: In vivo antitumor efficacy study, AsPC1 xenograft. Particulars: 15 mg/kg i.p. once daily for 14 days. The arrangement: species or system female BALB/c nude mice. An outline of the steps:
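Female BALB/c nude mice (5–6 weeks) received 5.0 × 10^6 AsPC1 cells s.c. into the right hind flank in PBS. At tumour volume >100 mm3, mice were randomised to vehicle or test compound at 15 mg/kg i.p. once daily for 14 days (10% DMSO, 40% PEG300, 5% Tween-80, 45% saline; 200 μL/mouse). Tumours were measured by caliper thrice weekly and body weight twice weekly. TGI (%) = (1 − RTVtreatment/RTVcontrol) × 100, with RTV relative to day 0.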

Another series deals with AGS cells. As to the kind of experiment: Annexin V-FITC/PI apoptosis detection assay, AGS cells. It is filed as cell-based. As to conditions: AGS, 0, 2.5, and 5 μM, 24 h, flow cytometry. An outline of the steps: as §2
Series [3] deals with KRAS downstream proteins, including PARP, in MKN1 cells. Description: Immunoblotting of KRAS downstream signals and PARP, MKN1 cells. It is filed as cell-based. As to conditions: MKN1, 5 or 7.5 μM, 24 h. An outline of the steps:
(§3)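 Cells (3–5 × 10^5/well, 6-well plates) were grown overnight, then given DMSO or test compound at 5 or 7.5 μM for 24 h. Lysis was in RIPA with protease/phosphatase inhibitors, with BCA protein assay. Equal protein was run on 8–12% SDS-PAGE and transferred to nitrocellulose. Blots were blocked in 5% milk/TBST, probed overnight at 4 °C (ERK, pERK, AKT, pAKT, S6, pS6, PARP), then HRP secondary 1 h, ECL. Bands were normalised to β-actin (n = 2).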
Background: A western blot detects proteins with antibodies after separation by electrophoresis.

Series [4] deals with KRAS-GTP (active KRAS) in AGS cells (Homo sapiens, UniProt P01116, G12D). Description: GST-RBD pulldown assay, AGS cells. The series is classed as cell-based. Particulars: 5 or 7.5 μM, 24 h. An outline of the steps: as §1
Series [5] relates to pERK, pAKT, pS6, cleaved PARP in AGS cells. As to the kind of experiment: Immunoblotting of KRAS downstream signals and PARP, AGS cells. It is filed as cell-based. Particulars: 5 or 7.5 μM, 24 h. An outline of the steps:
as §3

Each structure is given as a SMILES string.

For the compound `C#Cc1c(F)ccc2cc(O)cc(-c3ncc4c(N5CC6CCC(C5)N6)nc(OC[C@@]56CCCN5C[C@H](F)C6)nc4c3F)c12` [MRTX1133, reference compound], the IC50 came to 19.7 µM with Hek293 (Normal), 0.037 µM in the series on SNU1197 (G12D), 0.0065 µM with AGS (G12D) and 0.062 µM in the series on AsPC1 (G12D).

As for `Cl.c1ccc(CN(Cc2ccccc2)c2nc(N3CCC4(CC3)CNC4)c3ncn(Cc4ccccc4)c3n2)cc1` [PU1-1, N,N,9-tribenzyl-6-(2,7-diazaspiro[3.5]nonan-7-yl)-9H-purin-2-amine hydrogen chloride], in [1], the KRAS-GTP protein expression entry was “no protein expression changes”. Besides, the half-inhibitory concentration (IC50) was determined as 9.2 ± 0.2 µM in the series with Hek293 (Normal), 3.8 ± 0.8 µM in the series with SNU1197 (G12D), 3.2 ± 0.4 µM in the series on AGS (G12D) and 5.9 ± 0.3 µM in the series with AsPC1 (G12D). In addition, the apoptosis entry in series [2] is recorded as “did not show significant apoptosis”. Moreover, the “body weight change during treatment” value in the series with AsPC1 tumor is reported as “no noticeable weight loss”. Also, in the series on AsPC1 tumor (day 14), the “TGI (tumor growth inhibition)” value turned out to be 42%. Further, in the series on AGS cells, the “proportion of early (LR) and late apoptotic (UR) cells” value is “increased”. Also, the “KRAS downstream proteins, including PARP, expression” value in series [3] is on record as “no protein expression changes”. Moreover, in series [4], the KRAS-GTP levels entry is “significantly downregulated”. In addition, the “pERK, pAKT, and pS6 levels” value in [5] is listed as “significantly decreased”. Moreover, in series [5] (versus DMSO-treated group), the “levels of cleaved PARP” value was “significantly increased”.

In the case of `Cc1nc(-c2ccc(Cl)cc2)nc(N2CCC3(CC2)CNC3)c1Cc1ccccc1` [PY1-2, 7-(5-benzyl-2-(4-chlorophenyl)-6-methylpyrimidin-4-yl)-2,7-diazaspiro[3.5]nonane, 2,2,2-trifluoroacetic acid], the IC50 came to 9.1 ± 0.7 µM with Hek293 (Normal), 3.3 ± 0.6 µM in the series with AGS (G12D) and 10.9 ± 0.4 µM with AsPC1 (G12D).

By IC50 is commonly meant the concentration needed to halve the response being measured.
